# High-throughput results as filed in PubChem.
# Most compounds without a hit are left out; they make up all but 2.3% or so of the library.
# core dimer inh – HCV core protein dimerization inhibition; 0.33% of 300,000 active; AID 1899; TR-FRET GST/Flag-core106 dimerization, 1536-well; inhibition, % at 5 µM;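 active = inhibition above the mean of all tested compounds plus 3 SD, set per screening campaign, cut at about 45% in these data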
#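 Material: Tagged HCV core106 pair (GST and Flag) | Amount: GST-core106 13.5 nM, Flag-core106 17 nM | Medium: KF-containing HEPES buffer, pH 7.45, DTT, CHAPS, BSA | Reagent: Eu donor and XL665 acceptor anti-tag antibodies | Schedule: 4 h at 22.5 °C | Technique: Time-resolved FRET, ex 340 nm, em 617 and 671 nm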
# NS3 helicase inh – HCV NS3 helicase inhibition; inhibition, % at 10.9 µM; NS3 helicase DNA unwinding, Cy5 molecular beacon fluorescence; 0.56% of 290,000 active;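 active = inhibition above the mean of all tested compounds plus 3 SD, set per campaign, cut at about 35% in these data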
#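 System: HCV NS3 helicase fragment; control set: DMSO and thioflavine S; technique: Cy5 fluorescence at 0 and 60 min, beacon hairpin quenching; reagent: beacon DNA duplex substrate plus ATP; replicates: singlicate; schedule: 1 h reaction at 25 °C, ATP-initiated; medium: MOPS buffer pH 6.5 with MgCl2, DTT, Tween20, BSA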
# EBV gp42 block – EBV gp42 inhibition. Fluorescence polarization binding assay, mP read-out. inhibition, % (tested at 21.74 µM). 0.42% of 220,000 active. AID 1085; in the data active = inhibition above about 50%
# GPR7 antag – human neuropeptides B/W receptor 1 antagonism | 1.1% of 290,000 active | AID 1861 | P48145 | inhibition, % at 4.4 µM | GPR7-expressing cells, fluorescence antagonist assay; in the data active = inhibition above about 16%, passing the limit was not always enough;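 note: cells stimulated with the agonist NPW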
# Target sequence (P48145 whole entry, looked up): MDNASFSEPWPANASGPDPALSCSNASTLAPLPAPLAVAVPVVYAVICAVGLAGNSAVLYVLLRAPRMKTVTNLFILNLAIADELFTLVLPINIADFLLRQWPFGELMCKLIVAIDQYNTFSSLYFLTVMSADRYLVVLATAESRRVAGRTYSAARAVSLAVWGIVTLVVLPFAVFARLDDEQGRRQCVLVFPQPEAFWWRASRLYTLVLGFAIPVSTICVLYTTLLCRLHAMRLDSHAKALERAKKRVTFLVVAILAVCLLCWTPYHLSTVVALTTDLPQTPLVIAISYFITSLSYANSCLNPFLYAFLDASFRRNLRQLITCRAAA
# ZTA DNA inh – blocks Epstein-Barr virus ZTA, an EBNA-1 counter-screen; ZTA-DNA binding, fluorescence polarization; inhibition, % at 11 µM; 0.15% of 320,000 active; AID 2234; in the data active = inhibition above about 33%
# Target sequence (P03206 whole entry, looked up): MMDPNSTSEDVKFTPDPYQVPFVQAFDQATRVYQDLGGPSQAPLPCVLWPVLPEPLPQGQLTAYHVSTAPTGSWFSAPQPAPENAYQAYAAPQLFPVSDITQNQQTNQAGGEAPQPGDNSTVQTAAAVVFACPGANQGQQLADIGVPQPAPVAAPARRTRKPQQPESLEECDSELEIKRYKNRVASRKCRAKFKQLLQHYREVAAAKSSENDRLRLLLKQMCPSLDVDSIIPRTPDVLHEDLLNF
# EBNA-1 inhibitor – blocks EBNA-1 binding to DNA; EBNA-1 DNA binding, fluorescence polarization; inhibition, % at 14.8 µM; 0.34% of 300,000 active; in the data active = inhibition above about 28%
# GPR7 antag conf – human GPR7 antagonism, confirmation assay | GPR7-expressing cells, calcium fluorescence antagonist mode | 52% of 2,400 active | inhibition, % at 4.4 µM | shares compounds with GPR7 antag; in the data active = inhibition above about 24%;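 note: stimulated with the GPR7 agonist NPW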
# MCHR1 antag – antagonizes human MCHR1, a GPR7 antagonist counter-screen; inhibition, % at 4.4 µM; MCHR1-expressing cells, fluorescence antagonist assay; AID 2148; 62% of 2,400 active; shares compounds with GPR7 antag; in the data active = inhibition above about 22%
# Numbers stand for hits; . = inactive; / = not tested or not shown.
SMILES,core dimer inh,NS3 helicase inh,EBV gp42 block,GPR7 antag,ZTA DNA inh,EBNA-1 inhibitor,GPR7 antag conf,MCHR1 antag
Cc1ccc(C(=O)Nc2ccc(S(=O)(=O)N3CCN(C)CC3)cc2)cc1,.,.,.,45.0,.,.,.,.
c1ccc(C[C@H]2CN=C(Nc3ccccc3)N2CCCC2CCCC2)cc1,.,.,/,46,.,.,51,34
C#CCNC(=O)C1=C[C@H](c2cn(C(C)=O)c3ccccc23)C[C@H](OCc2ccc(CO)cc2)O1,.,.,.,38,.,.,.,38
Cc1ccc(NC(=S)NCc2ccc(Cl)cc2)c(C)c1,.,.,/,30.9,.,.,24.2,.
CC1CN/C(=C\C(=O)c2ccccc2)C(=O)N1 (centres undefined),.,.,.,30,.,.,.,.
CCC[C@@H](CN[C@@H](CNC)[C@H](C)CC)NCC1CCC(C(C)(C)C)CC1 (some centres undefined),.,.,/,47.4,.,.,51.0,64.2
CCOc1ccccc1NC(=O)C(NCC1(N2CCCCC2)CCCCC1)c1ccccc1 (centres undefined),.,.,.,28,.,.,25,.
CC(CCn1cccn1)NC(=O)c1cc(COc2ccc(F)cc2Cl)on1 (centres undefined),.,.,.,34,.,.,.,.
COc1ccc(S(=O)(=O)N2CCN=C2SCc2cccc(F)c2)cc1,.,.,/,26.9,.,.,27.2,46.0
N#CC(C#N)=Cc1cnc(N2CCN(c3ccccc3)CC2)s1,.,.,/,41,.,.,.,42
Cc1cc(C[n+]2cc(Br)ccc2N)c2ncccc2c1,.,.,.,30,.,.,29,.
O=C(O)COn1c(-c2ccccc2)nc2ccc([N+](=O)[O-])cc21,.,.,73.2,30.9,.,.,.,.
Cc1cc(C)cc(NC(=O)CCc2ccc(C)o2)c1,.,.,/,29,.,.,.,.
O=C(Nc1ccc(Cl)c([N+](=O)[O-])c1)c1ccncc1,.,.,.,.,.,.,/,/
Nc1ccnc(Oc2ccc(F)cc2)c1,.,.,.,.,.,.,/,/
CC(CC(=O)NC1CCCC1)c1ccccc1 (centres undefined),.,.,.,34.1,.,.,.,.
CCOc1ccccc1N1CCN(C(=O)/C=C/c2cccc([N+](=O)[O-])c2)CC1,.,.,.,21,.,.,32,41
FC(F)(F)c1cnc(Sc2nnc(-c3cccs3)n2CC2CCCO2)c(Cl)c1 (centres undefined),.,.,.,.,.,.,/,/
COc1cc(CNCCN2CCOCC2)ccc1OCc1ccc(Cl)cc1,.,.,.,.,.,.,/,/
CCCOc1ccc(N2C(=O)CC(N3CCN(c4nc5ccccc5s4)CC3)C2=O)cc1 (centres undefined),.,.,.,42,.,.,.,33
O=C(NCCc1c[nH]c2ccccc12)c1ccc([N+](=O)[O-])cc1,.,.,.,30.5,.,.,30.2,25.6
Cc1ccc(S(=O)(=O)NCCNc2ccc([N+](=O)[O-])cc2)cc1,.,.,/,.,.,.,/,/
O=C(NCC(=O)N1CCN(S(=O)(=O)c2cccs2)CC1)c1ccc(Cl)cc1,.,.,.,.,.,.,/,/
COc1ccc(C(=O)C(CN2CCCC2)c2ccccc2)cc1 (centres undefined),.,.,.,.,.,.,/,/
C=CCN(C(=O)c1csnn1)C(C(=O)NC1CCCCC1)c1ccc(F)cc1 (centres undefined),.,.,/,.,.,.,/,/
SMILES,core dimer inh,NS3 helicase inh,EBV gp42 block,GPR7 antag,ZTA DNA inh,EBNA-1 inhibitor,GPR7 antag conf,MCHR1 antag
O=C(CSc1ncn(-c2ccccc2)n1)Nc1nc(-c2ccccc2)cs1,.,.,.,.,.,.,/,/
CCOC(=O)C1=C(c2ccccc2)NC(=O)NC1c1ccc(O)c(Cl)c1 (centres undefined),.,.,/,74.6,.,.,66.1,49.0
O=C(/C=C/c1ccccc1[N+](=O)[O-])N1CCN(c2ccccc2F)CC1,.,.,.,.,.,.,/,/
O=C(COC(=O)c1cccc(Br)c1)NCCC1=CCCCC1,.,.,.,.,.,.,/,/
CCCCNC(=O)Nc1ccc(C2SCCS2)cc1,.,.,.,.,.,.,/,/
COc1cc(CN(CCN(C)C)Cc2ccccc2)ccc1OCc1ccccc1,.,.,/,44,.,.,57,34
Cc1ccccc1NC1=C(Cl)C(=O)OC1OC(=O)c1ccccc1C (centres undefined),.,.,.,52.0,.,.,.,58.9
O=C(NC1CCCC1)C(c1ccccc1)N(Cc1ccco1)C(=O)Cc1cccs1 (centres undefined),.,.,.,42,.,.,35,.
CCC1CCc2c(sc(NC(=O)c3cnccn3)c2C(N)=O)C1 (centres undefined),.,.,/,.,.,.,/,/
NC1=NC(c2cn[nH]c2-c2ccc(F)cc2)n2c(nc3ccccc32)N1 (centres undefined),.,.,.,.,.,.,/,/
CC(C)Cc1ccc(C(C)C(=O)Nc2ccccc2O)cc1 (centres undefined),.,.,.,69,.,.,89,94
C=CCOc1ccccc1C(=O)/C=C1/C(=O)Nc2ccccc21,.,.,/,37,.,.,59,82
CCOc1ccc(/C=N/NC(=O)CCC(=O)Nc2ccc(F)cc2)cc1,.,.,/,.,.,.,/,/
CC(C)[C@@H]1CC[C@@H](C)C[C@H]1OC(=O)C[n+]1cc(-c2ccc(Cl)cc2)n2c1CCCCC2,.,.,.,58,.,.,65,83
CNc1[nH]c(=O)[nH]c(=O)c1N=Nc1cc(Cl)ccc1Cl,.,/,/,/,.,.,/,/
CCOC(=O)c1ccc(Nc2ncnc3nc[nH]c23)cc1,.,.,.,.,.,.,/,/
CN(Cc1ccccc1)C(=O)c1nn2cccnc2c1Cl,.,.,.,.,.,.,/,/
CCc1nnc(NC(=O)C(CC)CC)s1,.,.,.,.,.,.,/,/
O=C(COc1ccc(Cl)cc1)NCc1ccc(F)cc1,.,.,/,.,.,.,/,/
CCCCCCCC1CC(CSc2ncn[nH]2)OC1=O (centres undefined),.,.,.,21,.,.,38,38
O=C(NCc1ccccc1)c1c(Cl)nc(Cl)c(Cl)c1Cl,.,.,/,76,.,.,87,45
CCN(CC)c1ccc2c(C)c(Cl)c(=O)oc2c1,.,.,.,.,.,.,/,/
